Measurements reported in paper PMC6930011 (Journal of the American Chemical Society, 2019).
Where no end group is shown, it is not given here.

Tests used:
hPTHR1 = test: Washout assay of cAMP signaling duration; format: cell-based, human; settings: excess PTHR1 antagonist (D)Trp^12,Tyr^34-bPTH(7-34) during washout; 1 nM agonist
How it was run: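 HEK293 cells stably expressing hPTHR1, with β-arrestin at endogenous levels, were stimulated with 1 nM agonist for a defined period. Agonist was then washed off and cAMP monitored during the ligand-off phase, with excess antagonist present after washout and, in some runs, BA1 added as well. Output was area under curve, normalized to PTH(1-34)-NH2 at 1 nM. Data were mean ± s.e.m. from n = 3–4 independent experiments, compared by one-way ANOVA.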

PTHR1 = format: cell-based; settings: HEK293 cells stably expressing HA-tagged PTHR1
human PTHR1 = test: cAMP production, GloSensor assay in HEK-293 cells stably expressing human PTHR1; format: cell-based; settings: relative to PTH(1-34)-NH2; Figure S2

Substance	effect of antagonist after washout on duration and extent of cAMP production (hPTHR1)	co-IP of the PTHR1 and endogenous β-arrestin (PTHR1)	potency in stimulating cAMP production, fold less potent than PTH(1-34)-NH2 (human PTHR1)
PTH(1-34)-NH2	only a modest drop	effectively induced co-IP	–
Trp^1-PTHrP(1-36)-NH2 (WVSEHQLLHDKGKSIQDLRRRFFLHHLIAEIHTAEI-NH2; UniProt P12272 37-72, looked up, variant A1W)	–	–	~ 5 fold
Tyr^1-PTH(1-34)-NH2 (YVSEIQLMHNLGKHLNSMERVEWLRKKLQDVHNF-NH2; UniProt P01270 32-65, looked up, variant S1Y)	–	–	~ 5 fold
